# The source made the active and inactive calls. The rule behind the calls is not given here.
# Assays:
# [1] = Solubility in 5% dextrose; assay type: physicochemical
# [2] = Volume of distribution at steady state in fasted nu/nu mouse at 10 mg/kg, iv by LC/MS/MS analysis; assay type: ADME, organism-based; design: dose 10 mg/kg, route intravenous; details: in vivo, read-out: Vdss
# How it was run: (§1)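 Overnight-fasted male Nu/Nu mice received a single 10 mg/kg dose iv or orally, in 5% dextrose vehicle, given as the hydrochloride salt. Three mice per route. Saphenous vein blood was drawn predose and at 0.083 (iv) or 0.25 (po), 0.5, 1, 6 and 24 h. Samples were spun at 10000g for 3 min at 4 °C, and plasma was stored at -80 °C until analysis.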
# [3] = Half life in fasted nu/nu mouse at 10 mg/kg, iv by LC/MS/MS analysis; assay type: ADME, organism-based; design: dose 10 mg/kg, route intravenous; details: in vivo; how it was run: as §1
# [4] = Half life in fasted nu/nu mouse at 10 mg/kg, po by LC/MS/MS analysis; assay type: ADME, organism-based; design: dose 10 mg/kg, route oral; details: in vivo; how it was run: as §1
# [5] = Oral bioavailability in fasted nu/nu mouse at 10 mg/kg by LC/MS/MS analysis; assay type: ADME, organism-based; details: in vivo; how it was run: as §1
# [6] = AUC in fasted nu/nu mouse at 10 mg/kg, po LC/MS/MS analysis; assay type: ADME, organism-based; design: dose 10 mg/kg, route oral; details: plasma; how it was run: as §1
# [7] = Cmax in fasted nu/nu mouse at 10 mg/kg, po by LC/MS/MS analysis; assay type: ADME, organism-based; design: dose 10 mg/kg, route oral; details: in vivo; how it was run: as §1
# [8] = Clearance in fasted nu/nu mouse at 10 mg/kg, iv by LC/MS/MS analysis; assay type: ADME, organism-based; design: dose 10 mg/kg, route intravenous; details: in vivo; how it was run: as §1
# Homo sapiens = organism: Homo sapiens; assay: Protein binding in human plasma; details: read-out: PPB (converted)
# Cytochrome P450 3A4 = Cytochrome P450 3A4 (Homo sapiens, UniProt P08684); assay: Inhibition of human CYP3A4 assessed as compound remaining by LC/MS/MS analysis; assay type: ADME; design: concentration or dose not given beside the values
# A2780 = assay: Antiproliferative activity against human A2780 cells after 72 hrs by cell Titer_Glo assay; assay type: functional, cell-based; details: A2780, 72 h
# How it was run: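 A2780 cells were seeded at 10000–30000 cells/cm² in medium with 10% FCS. After 24 h they were treated with serial dilutions of compound, in two replicates. Cell amount was read by Cell Titer Glo 72 h after treatment. IC50 came from sigmoidal fitting.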
# [9] = target: T1, Cyclin-dependent kinase 2 (Homo sapiens, UniProt P24941); assay: Inhibition of CDK2/Cyclin A
# Aurora kinase A = target: T2, Aurora kinase A (Homo sapiens, UniProt O14965); assay: Inhibition of Aurora A
# T2 sequence (O14965 whole entry): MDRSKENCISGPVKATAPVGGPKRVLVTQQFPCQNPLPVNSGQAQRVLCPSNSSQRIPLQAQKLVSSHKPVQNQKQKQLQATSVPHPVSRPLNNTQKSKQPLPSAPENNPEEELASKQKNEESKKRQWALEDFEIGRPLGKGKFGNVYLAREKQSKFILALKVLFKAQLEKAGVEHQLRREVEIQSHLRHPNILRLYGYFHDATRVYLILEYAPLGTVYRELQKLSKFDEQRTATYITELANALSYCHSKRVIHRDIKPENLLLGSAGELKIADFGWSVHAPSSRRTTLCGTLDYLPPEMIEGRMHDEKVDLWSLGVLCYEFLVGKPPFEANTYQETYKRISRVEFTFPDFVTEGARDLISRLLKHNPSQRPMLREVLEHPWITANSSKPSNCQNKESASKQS
# [10] = Solubility at pH 7; assay type: physicochemical; details: buffer
# [11] = target: T1, Cyclin-dependent kinase 2; assay: Inhibition of CDK2 in human A2780 cells assessed as accumulation of hypophosphorylated form of retinoblastoma protein at 3 uM relative to control; assay type: cell-based
# How it was run: (§2)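 A2780 human ovarian carcinoma cells (ECACC) were seeded at 25 000 cells/cm2 in RPMI 1640 pH 7.4 with 10% FBS and 2 mM L-glutamine, at 37 °C in 5% CO2. They were exposed 24 h later to 1 or 3 µM. Floating and adherent cells were harvested with trypsin/EDTA. Extracts were immunoblotted for hyper- and hypophosphorylated pRb and compared with untreated cells.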
# [12] = target: T1, Cyclin-dependent kinase 2; assay: Inhibition of CDK2 in human A2780 cells assessed as reduction of hyperphosphorylated form of retinoblastoma protein at 1 uM relative to control; assay type: cell-based; how it was run: as §2
# [13] = target: T1, Cyclin-dependent kinase 2; assay: Inhibition of CDK2 in human A2780 cells assessed as accumulation of hypophosphorylated form of retinoblastoma protein at 1 uM relative to control; assay type: cell-based; how it was run: as §2
# [14] = target: T1, Cyclin-dependent kinase 2; assay: Inhibition of CDK2 in human A2780 cells assessed as reduction of hyperphosphorylated form of retinoblastoma protein at 3 uM relative to control; assay type: cell-based; how it was run: as §2
# Cytochrome P450 3A4, sequence (P08684 whole entry): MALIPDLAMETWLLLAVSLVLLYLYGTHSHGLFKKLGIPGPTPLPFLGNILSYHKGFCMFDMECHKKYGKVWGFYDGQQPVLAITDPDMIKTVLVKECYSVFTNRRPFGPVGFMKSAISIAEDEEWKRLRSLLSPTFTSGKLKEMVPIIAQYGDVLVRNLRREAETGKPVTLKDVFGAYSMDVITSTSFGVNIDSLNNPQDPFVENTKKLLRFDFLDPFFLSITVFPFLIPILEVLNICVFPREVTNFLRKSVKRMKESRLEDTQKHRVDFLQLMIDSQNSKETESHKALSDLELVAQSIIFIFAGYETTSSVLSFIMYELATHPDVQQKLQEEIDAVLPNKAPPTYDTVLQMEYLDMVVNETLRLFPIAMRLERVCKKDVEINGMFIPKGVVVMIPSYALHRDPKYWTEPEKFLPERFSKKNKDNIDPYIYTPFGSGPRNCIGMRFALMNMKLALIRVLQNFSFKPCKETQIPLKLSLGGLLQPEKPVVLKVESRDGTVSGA
Compound,IC50 (A2780) [µM],IC50 [9] [µM],IC50 (Aurora kinase A) [µM],solubility [10] [µM],further results
CNC(=O)c1nn(C)c2c1C(C)(C)Cc1cnc(Nc3ccc(CN(C)C)cc3)nc1-2.Cl,–,–,–,–,solubility [1]: 10000 µg/mL; Vd [2]: 4.04 L/kg; half-life [3]: 1.4 h; half-life [4]: 3.4 h; bioavailability [5]: 28%; AUC [6]: 1.97 µM·h; Cmax [7]: 570 nM; clearance [8]: 53.3 mL/min/kg; fraction unbound (Homo sapiens): 0.05; Activity (Cytochrome P450 3A4): 77%
CN1CCN(c2ccc(Nc3ncc4c(n3)-c3c(c(C(N)=O)nn3C)CC4)cc2)CC1,0.03,0.002,0.053,156,–
Cn1nc(C(=O)NC2CCCC2)c2c1-c1nc(Nc3ccccc3)ncc1CC2,–,–,–,1,–
CNC(=O)c1nn(C)c2c1C(C)(C)Cc1cnc(Nc3cccc(N(C)C)c3)nc1-2,3.01,0.22,1.44,41,–
CNC(=O)c1nn(C)c2c1CCc1cnc(Nc3ccccc3)nc1-2,–,–,–,1,–
CNC(=O)c1nn(C)c2c1C(C)(C)Cc1cnc(Nc3cccc(N4CCN(C)CC4)c3)nc1-2,0.53,0.031,1,182,–
CNC(=O)c1nn(C)c2c1CCc1cnc(Nc3ccc(N4CCN(C)CC4)cc3)nc1-2,0.19,0.045,0.175,211,–
CNC(=O)c1nn(C)c2c1C(C)(C)Cc1cnc(Nc3cccc(CN(C)C)c3)nc1-2,0.5,0.083,2.94,193,–
CNC(=O)c1nn(C)c2c1C(C)(C)Cc1cnc(Nc3cccc(OC4CCN(C)CC4)c3)nc1-2,0.39,0.047,1.58,160,–
CNC(=O)c1nn(C)c2c1C(C)(C)Cc1cnc(Nc3ccc(N4CCOCC4)cc3)nc1-2,0.37,0.137,0.649,46,–
CNC(=O)c1nn(C)c2c1C(C)(C)Cc1cnc(Nc3cccc(N4CCOCC4)c3)nc1-2,0.7,0.248,0.625,51,–
CNC(=O)c1nn(C)c2c1C(C)(C)Cc1cnc(Nc3ccc(CN4CCN(C)CC4)cc3)nc1-2.Cl,–,–,–,–,solubility [1]: 10000 µg/mL; Vd [2]: 3.23 L/kg; half-life [3]: 1.8 h; half-life [4]: 4.2 h; bioavailability [5]: 42%; AUC [6]: 3.37 µM·h; Cmax [7]: 770 nM; clearance [8]: 31.6 mL/min/kg; fraction unbound (Homo sapiens): 0.01; Activity (Cytochrome P450 3A4): 50%
Cn1nc(C(=O)NC2CC2)c2c1-c1nc(Nc3ccccc3)ncc1CC2,–,–,–,1,–
CNC(=O)c1nn(C)c2c1C(C)(C)Cc1cnc(Nc3cccc(CN4CCN(C)CC4)c3)nc1-2,0.57,0.059,1.18,162,–
CNC(=O)c1nn(C)c2c1C(C)(C)Cc1cnc(Nc3ccc(OC4CCN(C)CC4)cc3)nc1-2.Cl,–,–,–,–,solubility [1]: 10000 µg/mL; Vd [2]: 5.27 L/kg; half-life [3]: 1.9 h; half-life [4]: 3.9 h; bioavailability [5]: 38%; AUC [6]: 2.51 µM·h; Cmax [7]: 600 nM; clearance [8]: 43.7 mL/min/kg; Activity (Cytochrome P450 3A4): 63%
CNC(=O)c1nn(C)c2c1C(C)(C)Cc1cnc(Nc3ccc(N4CCN(C)CC4)cc3)nc1-2,–,–,–,–,Activity [11]: Active; Activity [12]: Active; Activity [13]: Active; Activity [14]: Active

Compound,IC50 (A2780) [µM],IC50 [9] [µM],IC50 (Aurora kinase A) [µM],solubility [10] [µM],further results
Cn1nc(C(=O)NCCO)c2c1-c1nc(Nc3ccccc3)ncc1CC2,2.38,0.074,0.364,7,–
CN1CCN(c2cccc(Nc3ncc4c(n3)-c3c(c(C(N)=O)nn3C)CC4)c2)CC1,0.03,0.001,0.03,47,–
CNC(=O)c1nn(C)c2c1C(C)(C)Cc1cnc(Nc3cccc(CN4CCOCC4)c3)nc1-2,0.87,0.16,0.638,121,–
CNC(=O)c1nn(C)c2c1C(C)(C)Cc1cnc(Nc3ccc(CN4CCOCC4)cc3)nc1-2,0.35,0.036,0.535,133,–
Cn1nc(C(=O)NCc2ccccc2)c2c1-c1nc(Nc3ccccc3)ncc1CC2,0.58,1.05,0.374,1,–
Cn1nc(C(N)=O)c2c1-c1nc(Nc3ccccc3)ncc1CC2,–,–,–,3,–
Cn1nc(C(N)=O)c2c1-c1nc(Nc3ccccc3)ncc1CC2(C)C,0.17,0.024,> 10,< 1,–
Cn1nc(C(=O)Nc2ccccc2)c2c1-c1nc(Nc3ccccc3)ncc1CC2,–,–,–,1,–
CNC(=O)c1nn(C)c2c1C(C)(C)Cc1cnc(Nc3ccc(CN(C)C)cc3)nc1-2,0.11,0.035,> 5,206,–
CN1CCN(c2ccc(Nc3ncc4c(n3)-c3c(c(C(N)=O)nn3C)C(C)(C)C4)cc2)CC1.Cl,–,–,–,–,solubility [1]: 3400 µg/mL; fraction unbound (Homo sapiens): 0.01; Activity (Cytochrome P450 3A4): 82%
Cn1nc(C(N)=O)c2c1-c1nc(Nc3ccc(N4CCOCC4)cc3)ncc1CC2,0.12,0.014,0.051,10,–
CNC(=O)c1nn(C)c2c1C(C)(C)Cc1cnc(Nc3ccc(CN4CCN(C)CC4)cc3)nc1-2,0.24,0.055,1.61,170,–
CNC(=O)c1nn(C)c2c1C(C)(C)Cc1cnc(Nc3ccc(N(C)C)cc3)nc1-2,0.5,0.059,0.855,56,–
CN1CCN(c2ccc(Nc3ncc4c(n3)-c3c(c(C(N)=O)nn3C)C(C)(C)C4)cc2)CC1,0.05,0.017,0.582,98,–
CNC(=O)c1nn(C)c2c1C(C)(C)Cc1cnc(Nc3ccc(OC4CCN(C)CC4)cc3)nc1-2,0.17,0.029,1.34,183,–

# — ChEMBL document CHEMBL1151962, “Identification of N,1,4,4-tetramethyl-8-{[4-(4-methylpiperazin-1-yl)phenyl]amino}-4,5-dihydro-1H-pyrazolo[4,3-h]quinazoline-3-carboxamide (PHA-848125), a potent, orally available cyclin dependent kinase inhibitor” (J Med Chem, 2009)
